Reference: ChEMBL document CHEMBL1147268, “New triterpene glycosides from the stems of Anomospermum grandifolium” (2003)
Values after ≈ are worked out from the molar mass of the structure shown. Active and inactive are the calls of the source. No cut-off for these calls is given here.

Legend:
[1] = tested on: Pseudomonas aeruginosa; test: Antibacterial activity against Pseudomonas aeruginosa ATCC 27853 at 250 ug/mL after 18 hrs by broth microdilution method; format: functional, organism-based
Outline: (§1)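 Broth microdilution in Mueller Hinton broth in 96-well plates, run in duplicate following NCCLS guidance. Pure compounds were tested at dilution intervals up to a top concentration of 120 or 250 µg/mL. Plates were incubated 18 h at 37 °C and read from below with a reflective viewer. DMSO served as blank control and ampicillin as positive control.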

[2] = tested on: Staphylococcus aureus; test: Antibacterial activity against Staphylococcus aureus ATCC 25923 at 250 ug/mL after 18 hrs by broth microdilution method; format: functional, organism-based; outline: as §1
[3] = tested on: Candida albicans; test: Antifungal activity against Candida albicans ATCC 3153 after 18 hrs by broth microdilution method; format: functional; conditions: ATCC 3153, 18 h
Outline: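 Candida albicans ATCC 3153 was tested by broth microdilution in Sabouraud broth in 96-well plates, in duplicate, per NCCLS. Pure compounds were tested at varied dilution intervals. Plates were incubated 18 h at 37 °C and read from below with a reflective viewer. MIC was taken from the growth end point. DMSO served as blank control and ketoconazole as positive control.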

[4] = tested on: Escherichia coli; test: Antibacterial activity against Escherichia coli ATCC 25922 at 250 ug/mL after 18 hrs by broth microdilution method; format: functional, organism-based; outline: as §1
[5] = tested on: Enterococcus faecalis; test: Antibacterial activity against Enterococcus faecalis ATCC 29212 at 250 ug/mL after 18 hrs by broth microdilution method; format: functional, organism-based; outline: as §1
[6] = tested on: Staphylococcus aureus; test: Antibacterial activity against Staphylococcus aureus ATCC 25923 at 120 ug/mL after 18 hrs by broth microdilution method; format: functional, organism-based; outline: as §1
[7] = tested on: Enterococcus faecalis; test: Antibacterial activity against Enterococcus faecalis ATCC 29212 at 120 ug/mL after 18 hrs by broth microdilution method; format: functional, organism-based; outline: as §1
[8] = tested on: Pseudomonas aeruginosa; test: Antibacterial activity against Pseudomonas aeruginosa ATCC 27853 at 120 ug/mL after 18 hrs by broth microdilution method; format: functional, organism-based; outline: as §1
[9] = tested on: Escherichia coli; test: Antibacterial activity against Escherichia coli ATCC 25922 at 120 ug/mL after 18 hrs by broth microdilution method; format: functional, organism-based; outline: as §1

Row | Compound | Activity [1] | Activity [2] | MIC [3] [µg/mL] | Activity [4] | Activity [5] | Activity [6] | Activity [7] | Activity [8] | Activity [9]
1 | CC(C)=C[C@H]1C[C@](C)(O)[C@@H]2[C@H]3CC[C@@H]4[C@@]5(C)CC[C@H](O[C@@H]6OC[C@H](O)[C@H](O[C@@H]7O[C@H](CO[C@@H]8O[C@H](CO)[C@@H](O)[C@H](O)[C@H]8O)[C@@H](O)[C@H](O)[C@H]7O)[C@H]6O[C@@H]6O[C@@H](CO)[C@H](O)[C@H]6O)C(C)(C)[C@@H]5CC[C@@]4(C)[C@@]34CO[C@@]2(C4)O1 | inactive | inactive | 250 (≈ 236 µM) | inactive | inactive |  |  |  | 
2 | CC(C)=C[C@H]1C[C@](C)(O)[C@@H]2[C@H]3CC[C@@H]4[C@@]5(C)CC[C@H](O[C@@H]6OC[C@H](O)[C@H](O[C@@H]7O[C@H](CO)[C@@H](O)[C@H](O)[C@H]7O)[C@H]6O[C@@H]6O[C@@H](CO)[C@H](O)[C@H]6O)C(C)(C)[C@@H]5CC[C@@]4(C)[C@@]34CO[C@@]2(C4)O1 |  |  |  |  |  | inactive | inactive | inactive | inactive
3 | CC(=O)N1CCN(c2ccc(OCC3COC(Cn4ccnc4)(c4ccc(Cl)cc4Cl)O3)cc2)CC1 (stereo not given) [KETOCONAZOLE] |  |  | 0.1 (≈ 0.188 µM) |  |  |  |  |  | 
